Laboratory results reported in the RNAGym collection of RNA variant scans (doi:10.1126/science.aae0568).
Fewer inactive variants are shown than the library holds.

B1: tRNA (parent)
chain: GUUCCGUUGGCGUAAUGGUAACGCGUCUCCCUCCUAAGGAGAAGACUGCGGGUUCGAGUCCCGUACGGAACG

Variants of: B1
Test: yeast fitness relative to wild type (ratio to wild type); higher = fitter; tRNA-Arg(CCU), competitive growth, 37 C, YPD
In short: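 For this measurement, the tRNA-Arg(CCU) gene was varied by chemical synthesis at a 3% per-site mutation rate across 69 sites, and each variant was placed at the native genomic locus in Saccharomyces cerevisiae. The pooled strains went through a 24-hour competition in YPD at 37°C in six parallel replicates, with amplicons from start and end populations read by 100-nucleotide paired-end sequencing. Darwinian fitness relative to wild type followed from the change in each genotype's frequency. Genotypes needed ≥ 100 starting reads, and estimates < 0.5 were set to 0.5.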

Row | Variant | yeast fitness
1 | U7G C24G C27U C29A | 0.6
2 | U7G G9A A43C | 0.515
3 | U7G C30A A65C | 1.06
4 | U7C C11G U26C | ≤ 0.5
5 | U7C C30U A37G C46U G52C C62G A70C | ≤ 0.5
6 | U7C C62U C66G | ≤ 0.5
7 | U7G G10C C33U U53G C60A G68U A69C | 0.776
8 | U7G C29U U47G | ≤ 0.5
9 | U7C C46U U59G G67U | ≤ 0.5
10 | U7G G67C | 0.856
11 | U7G C60U G63C | 0.585
12 | U7G C27U A57C A70U | ≤ 0.5
13 | U7G A42C G44C A65C | 1.08
14 | U7C U47G | ≤ 0.5
15 | U7C G41A A42C G50C A70C | ≤ 0.5
16 | U7G C11G C34U A40G G41A | ≤ 0.5
17 | U7C G67A | 0.863
18 | U7C G67U | 0.847
19 | U7C G48C C61G A65U | ≤ 0.5
20 | U7G G68C | 0.895
21 | U7G C11U U16A | 0.518

Row | Variant | yeast fitness
22 | U7G C29U | 0.775
23 | U7C U19G C61G C62U | 0.514
24 | U8A | 0.741
25 | U7C C27U C29A G58C | ≤ 0.5
26 | U7G A20U | 0.742
27 | U7G C11U G12C C33U | ≤ 0.5
28 | U7G G23C C30G A36U C61U A65U | 0.527
29 | U7G C22U G51C G58A | ≤ 0.5
30 | U7G A45C C49U | 0.508
31 | U7G C55G G56C | 0.608
32 | U7C U16A U28A | ≤ 0.5
33 | U7G A21U A40G G67A | ≤ 0.5
34 | U7C G10A G50C | ≤ 0.5
35 | U7G C11G C30G C33G G48C C60A | ≤ 0.5
36 | U7C C27U A45U C66U | 0.617
37 | U7G A20G U32G A43C A45U | ≤ 0.5
38 | U7C G9C A20G G41A | ≤ 0.5
39 | U7C C61G A65C | ≤ 0.5
40 | U7C C61G A65G | 0.57
41 | U7G C61A | 0.708
42 | U7G A14C C30G C66U | ≤ 0.5

Row | Variant | yeast fitness
43 | U7C C34U C66U | ≤ 0.5
44 | U7G U28C U59C U64C A70C | ≤ 0.5
45 | U7C C11A G67U | ≤ 0.5
46 | U7G A70G | 0.993
47 | U7G U26C A42U C46U | 0.581
48 | U7C C31U U32G | 0.542
49 | U7G A15U C62U C66A | ≤ 0.5
50 | U7C G38C C49A | 0.618
51 | U7G G25C G58C | 0.558
52 | U7G A69C | 0.851
53 | U7C C34G A36U A37U | ≤ 0.5
54 | U8A A20C A43U A69C | ≤ 0.5
55 | U7G C30G G56A | 0.505
56 | U7C C24A C61U | 0.543
57 | U7C C31G A65U | 0.664
58 | U7G G63A G67C | ≤ 0.5
59 | U7G G12A G25A C33G C62U | ≤ 0.5
60 | U7G C55G G68C | 0.6
61 | U7G A21C G44C | 0.545
62 | U7C G38C C49A G56A C61G | ≤ 0.5
63 | U7G U13C G52A A57C A65C | ≤ 0.5

Row | Variant | yeast fitness
64 | U7G U54C C66A | ≤ 0.5
65 | U7G C22G | 0.726
66 | U7G C22A | 0.653
67 | U7G G9A | 0.827
68 | U7G C61U A70G | 0.669
69 | U8A A14C C31A G41C C49A G56A G63A G67A | ≤ 0.5
70 | U8A A15U C61U | ≤ 0.5
71 | U7G A36G A45G C49U | 0.641
72 | U7G A57U | 0.599
73 | U7C C11G C24A U47A U64C G67U | ≤ 0.5
74 | U8A A15U A37C G68A | ≤ 0.5
75 | U7C C27A | 0.894
76 | U7C C27G | 0.696
77 | U7G C27G A40U G58C | ≤ 0.5
78 | U7C C30G G58C C66U | ≤ 0.5
79 | U7G U35G | 0.536
80 | U7G A21U C29A C55A A69U | ≤ 0.5
81 | U7G U26C | 0.88
82 | U8A A14C C49G A70U | 0.515
83 | U7G A14G U35G A43G | 0.557
